ChEMBL document CHEMBL2424625, “Synthesis and structure-activity relationships of novel indazolyl glucocorticoid receptor partial agonists” (Bioorg Med Chem Lett, 2013)
Activity calls are given as the source filed them. The rule behind the calls is not given here.

Experiments:
[1] = molecular target: T1, Glucocorticoid receptor (Homo sapiens) (UniProt P04150); test: Partial agonist activity at glucocorticoid receptor (unknown origin) by fluorescence assay
T1 sequence (whole entry): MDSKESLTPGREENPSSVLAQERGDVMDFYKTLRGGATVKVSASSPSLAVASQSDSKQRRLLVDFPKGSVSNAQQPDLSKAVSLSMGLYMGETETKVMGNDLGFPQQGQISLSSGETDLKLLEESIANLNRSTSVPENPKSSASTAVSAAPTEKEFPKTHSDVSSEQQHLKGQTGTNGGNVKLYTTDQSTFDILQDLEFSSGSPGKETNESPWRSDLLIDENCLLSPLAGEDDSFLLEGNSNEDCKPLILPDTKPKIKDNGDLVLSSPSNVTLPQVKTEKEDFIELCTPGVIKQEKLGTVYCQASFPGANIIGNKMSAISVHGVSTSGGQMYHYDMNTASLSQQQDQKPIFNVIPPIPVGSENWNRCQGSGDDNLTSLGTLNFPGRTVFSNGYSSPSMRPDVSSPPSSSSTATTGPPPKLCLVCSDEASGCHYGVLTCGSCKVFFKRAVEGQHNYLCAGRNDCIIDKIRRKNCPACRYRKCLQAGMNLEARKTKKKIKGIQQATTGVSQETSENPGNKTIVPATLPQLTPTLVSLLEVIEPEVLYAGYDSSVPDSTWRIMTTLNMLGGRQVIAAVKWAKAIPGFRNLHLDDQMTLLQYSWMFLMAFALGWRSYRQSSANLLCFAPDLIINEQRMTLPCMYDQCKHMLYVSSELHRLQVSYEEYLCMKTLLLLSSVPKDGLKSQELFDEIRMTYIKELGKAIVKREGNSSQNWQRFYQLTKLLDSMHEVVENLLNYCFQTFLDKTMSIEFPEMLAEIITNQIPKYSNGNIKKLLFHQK

Androgen receptor = molecular target: T2, Androgen receptor (Homo sapiens, UniProt P10275); test: Binding affinity to androgen receptor (unknown origin) by fluorescence assay
T2 sequence (P10275 whole entry): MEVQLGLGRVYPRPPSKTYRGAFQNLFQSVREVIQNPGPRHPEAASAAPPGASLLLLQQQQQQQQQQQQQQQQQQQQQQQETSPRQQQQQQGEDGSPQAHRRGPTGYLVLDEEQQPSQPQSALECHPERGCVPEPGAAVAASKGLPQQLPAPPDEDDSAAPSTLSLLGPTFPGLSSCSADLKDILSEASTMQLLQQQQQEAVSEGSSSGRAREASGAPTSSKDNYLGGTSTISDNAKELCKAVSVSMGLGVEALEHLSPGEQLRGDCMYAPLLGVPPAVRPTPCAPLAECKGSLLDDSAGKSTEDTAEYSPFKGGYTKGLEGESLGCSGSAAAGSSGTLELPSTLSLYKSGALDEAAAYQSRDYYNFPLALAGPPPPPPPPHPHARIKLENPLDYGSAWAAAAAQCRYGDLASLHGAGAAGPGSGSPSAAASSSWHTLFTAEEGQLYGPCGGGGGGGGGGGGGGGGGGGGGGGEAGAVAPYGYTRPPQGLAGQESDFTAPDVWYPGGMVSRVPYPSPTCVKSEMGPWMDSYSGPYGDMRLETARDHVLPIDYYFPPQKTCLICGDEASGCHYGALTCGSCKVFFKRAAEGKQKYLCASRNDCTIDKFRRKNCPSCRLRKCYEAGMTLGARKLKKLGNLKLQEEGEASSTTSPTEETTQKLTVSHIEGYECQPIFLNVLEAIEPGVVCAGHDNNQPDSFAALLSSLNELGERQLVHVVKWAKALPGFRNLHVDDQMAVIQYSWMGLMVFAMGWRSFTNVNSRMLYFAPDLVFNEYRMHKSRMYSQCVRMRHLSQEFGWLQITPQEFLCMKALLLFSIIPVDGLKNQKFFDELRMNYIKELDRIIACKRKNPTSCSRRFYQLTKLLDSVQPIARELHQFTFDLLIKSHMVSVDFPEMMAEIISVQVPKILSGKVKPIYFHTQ
Procedure, shortened: (§1)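 Fluorescence polarization competition between test compound and a fluorescently labeled ligand for binding to full-length receptor or its ligand binding domain. IC50 was fit to the signal by four-parameter logistic equation. Ki = IC50/(1 + ligand concentration/Kd) (Cheng–Prusoff).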

Progesterone receptor = molecular target: T3, Progesterone receptor (Homo sapiens, UniProt P06401); test: Binding affinity to progesterone receptor (unknown origin) by fluorescence assay; procedure, shortened: as §1
T3 sequence (P06401 whole entry): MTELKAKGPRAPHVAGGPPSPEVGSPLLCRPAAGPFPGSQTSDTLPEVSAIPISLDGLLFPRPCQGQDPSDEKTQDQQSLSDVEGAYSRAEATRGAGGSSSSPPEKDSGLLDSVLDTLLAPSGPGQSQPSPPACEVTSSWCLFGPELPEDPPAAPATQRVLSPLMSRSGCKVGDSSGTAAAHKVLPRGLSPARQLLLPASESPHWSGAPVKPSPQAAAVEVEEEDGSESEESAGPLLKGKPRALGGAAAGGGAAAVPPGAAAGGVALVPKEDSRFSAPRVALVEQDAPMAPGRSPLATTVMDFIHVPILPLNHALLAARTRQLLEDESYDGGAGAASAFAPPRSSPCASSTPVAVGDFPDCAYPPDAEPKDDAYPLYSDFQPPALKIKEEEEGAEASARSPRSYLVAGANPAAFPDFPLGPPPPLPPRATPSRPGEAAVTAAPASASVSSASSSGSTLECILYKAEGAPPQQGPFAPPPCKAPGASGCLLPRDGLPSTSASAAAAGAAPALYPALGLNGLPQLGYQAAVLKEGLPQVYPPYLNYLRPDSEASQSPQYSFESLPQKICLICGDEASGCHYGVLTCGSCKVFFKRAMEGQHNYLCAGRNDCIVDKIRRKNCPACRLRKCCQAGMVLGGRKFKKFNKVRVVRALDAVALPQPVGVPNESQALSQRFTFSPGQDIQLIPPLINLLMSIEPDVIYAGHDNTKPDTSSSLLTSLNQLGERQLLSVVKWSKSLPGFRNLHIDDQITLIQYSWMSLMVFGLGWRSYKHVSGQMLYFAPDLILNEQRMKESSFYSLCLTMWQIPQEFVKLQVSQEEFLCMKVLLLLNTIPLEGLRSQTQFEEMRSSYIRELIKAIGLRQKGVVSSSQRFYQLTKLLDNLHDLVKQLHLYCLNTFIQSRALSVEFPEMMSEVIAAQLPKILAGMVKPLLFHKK

Activity [1]	Ki (Androgen receptor)	Ki (Progesterone receptor)	Structure (SMILES)
Active	> 5 µM	0.406 µM	CC(C)(CNS(=O)(=O)CC(F)(F)F)[C@@H](c1ccccc1)c1ccc2c(cnn2-c2ccc(F)cc2)c1
Active	> 5 µM	> 5 µM	CC(C)(C)NC(=O)NCC(C)(C)[C@@H](c1ccccc1)c1ccc2c(cnn2-c2ccc(F)cc2)c1
	> 5 µM	> 5 µM	CC(C)(CNC(=O)CC(F)(F)F)[C@@H](c1ccccc1)c1ccc2c(cnn2-c2ccc(F)cc2)c1
